Data on 15 compounds can be found in PubChem BioAssay.

Values without a mark were called inactive. Records with an inconclusive call do not appear. Active and inactive are the calls of the source.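 The calls were made as follows, unless noted: active = viability increase at or above a cutoff of the median across tested compounds plus 3 SD (cut at about 8.5% in these data, passing the limit was not always enough); inconclusive = some gains above the cutoff, reason not given; inactive = the rest.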

Test [1] can be described thus: OD615 S. cerevisiae growth inhibition, permissive medium, pilot counter-assay, permissive growth control for S. cerevisiae lifespan shortening project (AID 705;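 active = growth inhibition above 25% in both replicates, a cutoff set 3 SD above the mean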). The following applies: OD615, 24 h, at 10 µM, hits give high values. A digest of the protocol: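 System: Engineered DeaD yeast | Buffer or medium: SC raffinose/galactose permissive medium | Incubation: Cells pre-grown 4 h, then 24 h compound exposure, 30 °C humidified | Measured by: Absorbance (optical density) at 615 nm | Read-out: Reduction in yeast growth (OD615)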

The nature of test [2]: Restrictive medium S. cerevisiae growth inhibition, OD615, pilot screen of yeast lifespan reduction project, restrictive growth control (AID 706;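 active = growth inhibition above a set limit, 3 SD over mean compound inhibition, in both replicates, cut at about 43% in these data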;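 also: modified DeaD lifespan yeast strain shifted to restrictive glucose medium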). The following applies: OD615, 48 h, at 10 µM, hits give high values. The method, boiled down: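 Material: modified S. cerevisiae; Medium: glucose-based CSMM-D restrictive medium; Compound dosing: one concentration, 10 µM final, 0.25% DMSO; Incubation: 48 h compound exposure at 30 °C; Measured by: OD615.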

Test [3] is described as follows: viability gain of MRP-1-high H69AR cells under doxorubicin, pilot screen, MRP-1 activator project, CellTiter-Glo, duplicate (AID 807).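 Also: compound pretreatment 18-22 h then 72 h combined with doxorubicin; 0% = doxorubicin alone and 100% = vehicle without doxorubicin.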 Particulars: H69AR viability with doxorubicin, CellTiter-Glo luminescence; at 10 µM; hits give high values. A general note: In ATP-based viability assays light output follows the ATP content of the culture.
Test [4] is described as follows: growth suppression of beta-catenin knockout HCT116, pilot screen, human colon tumor cells (AID 823;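 active = cell viability at or below a set limit in both duplicate runs, the limit being the all-compound median minus 4 SD, cut at about 23% in these data, passing the limit was not always enough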;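 also: 0% = wells killed by 20 µM Hyamine and 100% = untreated DMSO cell wells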). Particulars: CellTiter-Glo, 60 h, at 10 µM, hits give low values.
A short description of test [5]: growth suppression of PTEN-deleted HCT116, pilot screen, cell-based, HCT116 clonal line, CellTiter-Glo (AID 824;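 active = viability at or below 27.92% in each of two runs, the all-compound median minus 4 SD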;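 also: 0% = 20 µM Hyamine control and 100% = vehicle cell control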). The following applies: 60 h, at 10 µM, hits give low values.
Test [6] is described as follows: inhibitors of the yeast RAM network, pilot screen, dse1pr::URA3 reporter, 5-FOA selection (AID 869;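 active = inhibition over a set limit, the all-compound mean plus 3 SD, in both replicate runs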;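 also: 0% = DMSO wells with no growth and 100% = 10 µM 1-NA-PP1 with full growth; RAM network block rescues cells from 5-FOA so hits raise OD615 growth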). Particulars: S. cerevisiae dse1pr::URA3 5-FOA growth, OD615, 2 d; at 10 µM; hits give high values; strain carries analog-sensitive mutant Cbk1 kinase.
Test [7] is described as follows: RAM signaling pathway blockade in yeast – S. cerevisiae, Pdr1DBD-CYC8 efflux-inhibited sensitized strain, primary screen (AID 1298;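 active = RAM network inhibition above 8.4% in each of two replicates, 3 SD over the compound average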;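 also: 0% = DMSO untreated cells without growth and 100% = 10 µM 1-NA-PP1 full growth; higher means more yeast growth rescued from 5-FOA killing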). The following applies: S. cerevisiae cbk1-as DSE1-URA3 strain, 5-FOA growth OD615, 2 d; at 50 µM; hits give high values.

`Cc1cccn2c(=O)c3cc(C(=O)NCCN4CCOCC4)c(=N)n(CCc4ccccc4)c3nc12`: the growth inhibition in test [1] is -0.895%; in test [2], -4.73%. For the same compound, the viability increase in test [3] was -5.8%. Further, the viability – broadly, a read-out of living cells in per cent, often relative to untreated cells – was 5.75% (active) in test [4] and 12.8% (active) in test [5]. Besides, the inhibition (usually the relative decrease from the control value, in per cent) in test [6] was 1.02%. The RAM network inhibition in test [7] is 2.73%.
As for `COc1ccc(CCNC(=O)CCS(=O)(=O)c2cccc3nsnc23)cc1OC`, the growth inhibition is -10.1% in test [1] and -13.1% in test [2]. For the same compound, the viability increase in test [3] was -2.17%. Further, the viability is 96.4% in test [4] and 97.5% in test [5]. For the same compound, the inhibition in test [6] was 0.45%. Besides, the RAM network inhibition in test [7] was 3.1%.
On to `CCOC(=O)N1CCN(C(=O)c2cc3c(=O)n(C)c4ccccc4c3n2C)CC1`, for which the results for the growth inhibition in test [1] and in test [2] were -9.54% and 1.15%, respectively. For the same compound, the viability increase in test [3] was -2.85%. For the same compound, the viability in test [4] was 94.6%; in test [5], 89.9%. The inhibition in test [6] was 1.31%. The RAM network inhibition in test [7] is 0.42%.
In the case of `COc1cccc2sc(Nc3nnc(-c4ccccc4Cl)o3)nc12`, the growth inhibition is -29.8% in test [1] and -13.7% in test [2]. In addition, the viability increase in test [3] was -4.31%. The values for the viability in test [4] and in test [5] were 15.4% (active) and 18.8% (active), respectively. The inhibition in test [6] is 1.1%. For the same compound, in test [7], the RAM network inhibition is 1.26%.
In the case of `CC1CCN(C(=O)C(Cc2ccccc2)n2cccc2)CC1` (stereo not given), the growth inhibition in test [1] is -6.79%; in test [2], -8.94%. Moreover, the viability increase in test [3] is -3.15%. The viability in test [4] was 87.9%; in test [5] it was 79%. Further, in test [6], the inhibition was 2.27%. The RAM network inhibition in test [7] was 5.92%.
As for `CCN(CC)C1=CC(=O)OC12CCCCC2`, the growth inhibition is -13.1% in test [1] and 0.735% in test [2]. In addition, the viability increase in test [3] is -2.99%. Further, the viability is 98.5% in test [4] and 93.7% in test [5]. For the same compound, in test [6], the inhibition is 2.08%. The RAM network inhibition in test [7] is 9.79%.
For the compound `Cc1ccc(-c2nnc3n2N=C(c2ccccc2)CS3)cc1`, the figures for the growth inhibition in test [1] and in test [2] were -5.77% and 6.07%, respectively. Further, the viability increase in test [3] is -0.74%. The viability in test [4] was 97.7%; in test [5], 96.9%. Besides, the inhibition in test [6] is 3.56%. In test [7], the RAM network inhibition was 2.25%.
As to `COCCN1C(=O)c2oc3ccccc3c(=O)c2C1c1ccc(OC)c(OC)c1` (stereo not given), the growth inhibition is -24% in test [1] and -16.9% in test [2]. Further, the viability increase in test [3] was -1.75%. In addition, the viability in test [4] was 107%; in test [5], 95.1%. Further, in test [6], the inhibition was 0.865%. Further, the RAM network inhibition in test [7] is 4.46%.
Turning to `COc1ccccc1NC(=O)N1CCN(c2ccc3nncn3n2)CC1`, the values for the growth inhibition in test [1] and in test [2] were -3.47% and 0.79%, respectively. Further, the viability increase in test [3] was 0.48%. In addition, the viability in test [4] was 106%; in test [5] it was 103%. For the same compound, in test [6], the inhibition was -0.315%. Also, the RAM network inhibition in test [7] was 0.69%.
Consider `O=C(CS(=O)(=O)c1cn(Cc2cccc(F)c2)c2ccccc12)N1CCOCC1`, for which the growth inhibition is -9.09% in test [1] and -22% in test [2]. The viability increase in test [3] is -3.47%. Besides, the viability in test [4] was 91.1%; in test [5], 88.8%. Moreover, the inhibition in test [6] is 2.82%. The RAM network inhibition in test [7] is 6%.
For the compound `CCOC(=O)C1C(=O)N(C(=O)c2cncc(Br)c2)CC1c1ccccc1` (stereo not given), the growth inhibition is -0.835% in test [1] and 8.88% in test [2]. Also, the viability increase in test [3] is -0.37%. The viability in test [4] is 101%; in test [5], 106%. Further, the inhibition in test [6] was 0.985%. In addition, the RAM network inhibition in test [7] is 9.56%.
For `CCCCOC(=O)Cc1c(O)c2ccccc2[nH]c1=O`, the growth inhibition in test [1] was 10.9%; in test [2], 12.5%. Further, the viability increase in test [3] was -1.82%. Also, the viability was 102% in test [4] and 93.2% in test [5]. Besides, in test [6], the inhibition is 1.82%. In test [7], the RAM network inhibition is -0.98%.
As for `O=C(NC1CC1)c1ccc(CSCc2cccc(F)c2)o1`, the growth inhibition in test [1] is 3.53%; in test [2], 3.37%. The viability increase in test [3] was -2.78%. In addition, the viability was 82.3% in test [4] and 86.3% in test [5]. Also, the inhibition in test [6] is 1.08%. In addition, the RAM network inhibition in test [7] was 4.29%.
As to `CCOC(=O)N1CCC(NC(=O)c2cc3c(-c4ccccc4F)nn(C)c3s2)CC1`, the growth inhibition in test [1] is -7.38%; in test [2], -13.5%. In test [3], the viability increase is -3.97%. In addition, the viability in test [4] was 75.6%; in test [5], 84.2%. Also, the inhibition in test [6] is 1.74%. Moreover, the RAM network inhibition in test [7] is 0.42%.
Regarding `Cc1ccc(CNC(=O)c2cc3c(=O)n(C)c4ccccc4c3n2C)o1`, the growth inhibition in test [1] was 1.32%; in test [2], 0.445%. Also, in test [3], the viability increase is -4.08%. Besides, the results for the viability in test [4] and in test [5] were 106% and 104%, respectively. In test [6], the inhibition was 2.61%. Moreover, the RAM network inhibition in test [7] was 4.84%.
